Laboratory results from ChEMBL document CHEMBL4680083, “Identification of Tricyclic Agonists of Sphingosine-1-phosphate Receptor 1 (S1P) Employing Ligand-Based Drug Design” (J Med Chem, 2016).
Activity calls are given as the source filed them. No cut-off for these calls is given here.

Key:
[1] = AUC in mouse at 5 mg/kg, po; type: ADME, organism-based; parameters: dose 5 mg/kg; conditions: in vivo
[2] = Half-life in dog at 0.1 mg/kg, po or 0.1 mg/kg, iv; type: ADME, organism-based, Canis lupus familiaris; conditions: in vivo
Rattus norvegicus [3] = test: Antiarthritic activity in Lewis rat model of Complete Freund's adjuvant-induced arthritis assessed as effective dose causing reduction in paw swelling administered orally once daily for 21 days after CFA injection and measured weekly three times upto day 21 by water displacement plethysmometer; type: functional; conditions: po, 504 h, time 21 day
Summary of the method: (§1)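 Male Lewis rats, 200−225 g, n = 8 per group. Immunized at the tail base with 100 μL of 10 mg/mL ground Mycobacterium butyricum in incomplete Freund's adjuvant. Oral dosing once daily in PEG300 vehicle from the day of immunization for 21 days, at 0.03, 0.1 or 1.0 mg/kg. Dexamethasone 0.1 mg/kg PO QD as positive control. Paw volume by water displacement plethysmometry, day 7 to day 21.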

[4] = Oral bioavailability in cynomolgus monkey at 0.5 mg/kg; type: ADME, organism-based, Macaca fascicularis; conditions: in vivo
[5] = biological target: T1, Sphingosine 1-phosphate receptor 1 (Homo sapiens, UniProt P21453); test: Agonist activity at human S1P1 assessed as stimulation of cAMP accumulation; type: functional
T1 sequence (P21453 whole entry): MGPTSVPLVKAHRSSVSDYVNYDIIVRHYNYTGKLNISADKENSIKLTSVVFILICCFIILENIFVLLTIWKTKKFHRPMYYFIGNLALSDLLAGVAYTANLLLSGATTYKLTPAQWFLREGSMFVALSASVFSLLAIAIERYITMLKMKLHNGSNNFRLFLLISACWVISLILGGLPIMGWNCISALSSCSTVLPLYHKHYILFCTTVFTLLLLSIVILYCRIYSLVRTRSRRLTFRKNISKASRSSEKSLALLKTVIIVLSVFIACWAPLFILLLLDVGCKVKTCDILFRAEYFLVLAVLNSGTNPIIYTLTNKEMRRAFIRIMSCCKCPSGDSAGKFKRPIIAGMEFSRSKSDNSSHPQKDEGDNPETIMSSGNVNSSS

[6] = Metabolic stability in mouse assessed as half-life; type: ADME
[7] = biological target: T1, Sphingosine 1-phosphate receptor 1; test: Agonist activity at human S1P1 expressed in CHO cell membranes assessed as stimulation of [35S]-GTPgamma-S binding measured after 45 mins by liquid scintillation counting method relative to control; conditions: Cell membrane, filed as agonist
Summary of the method: (§2)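 S1P1/CHO cell membranes at 3 μg protein/well with 3-fold compound dilutions. [35S]GTPγS 0.2 nM final, 45 min at room temperature. Filter-plate capture, water washes, scintillation counting. EC50 taken at 50% of each compound's own Ymax.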

[8] = Tmax in cynomolgus monkey at 0.5 mg/kg, po or 0.5 mg/kg, iv; type: ADME, organism-based, Macaca fascicularis; conditions: in vivo
[9] = Half-life in mouse at 5 mg/kg, po or 2 mg/kg, iv; type: ADME, organism-based; conditions: in vivo
[10] = Permeability of compound at pH 5.5 by PAMPA; type: ADME; conditions: read-out: permeability
[11] = biological target: Voltage-gated inwardly rectifying potassium channel KCNH2 (Homo sapiens, UniProt Q12809); test: Inhibition of human ERG by patch clamp assay
Sequence of Voltage-gated inwardly rectifying potassium channel KCNH2 (Q12809 whole entry): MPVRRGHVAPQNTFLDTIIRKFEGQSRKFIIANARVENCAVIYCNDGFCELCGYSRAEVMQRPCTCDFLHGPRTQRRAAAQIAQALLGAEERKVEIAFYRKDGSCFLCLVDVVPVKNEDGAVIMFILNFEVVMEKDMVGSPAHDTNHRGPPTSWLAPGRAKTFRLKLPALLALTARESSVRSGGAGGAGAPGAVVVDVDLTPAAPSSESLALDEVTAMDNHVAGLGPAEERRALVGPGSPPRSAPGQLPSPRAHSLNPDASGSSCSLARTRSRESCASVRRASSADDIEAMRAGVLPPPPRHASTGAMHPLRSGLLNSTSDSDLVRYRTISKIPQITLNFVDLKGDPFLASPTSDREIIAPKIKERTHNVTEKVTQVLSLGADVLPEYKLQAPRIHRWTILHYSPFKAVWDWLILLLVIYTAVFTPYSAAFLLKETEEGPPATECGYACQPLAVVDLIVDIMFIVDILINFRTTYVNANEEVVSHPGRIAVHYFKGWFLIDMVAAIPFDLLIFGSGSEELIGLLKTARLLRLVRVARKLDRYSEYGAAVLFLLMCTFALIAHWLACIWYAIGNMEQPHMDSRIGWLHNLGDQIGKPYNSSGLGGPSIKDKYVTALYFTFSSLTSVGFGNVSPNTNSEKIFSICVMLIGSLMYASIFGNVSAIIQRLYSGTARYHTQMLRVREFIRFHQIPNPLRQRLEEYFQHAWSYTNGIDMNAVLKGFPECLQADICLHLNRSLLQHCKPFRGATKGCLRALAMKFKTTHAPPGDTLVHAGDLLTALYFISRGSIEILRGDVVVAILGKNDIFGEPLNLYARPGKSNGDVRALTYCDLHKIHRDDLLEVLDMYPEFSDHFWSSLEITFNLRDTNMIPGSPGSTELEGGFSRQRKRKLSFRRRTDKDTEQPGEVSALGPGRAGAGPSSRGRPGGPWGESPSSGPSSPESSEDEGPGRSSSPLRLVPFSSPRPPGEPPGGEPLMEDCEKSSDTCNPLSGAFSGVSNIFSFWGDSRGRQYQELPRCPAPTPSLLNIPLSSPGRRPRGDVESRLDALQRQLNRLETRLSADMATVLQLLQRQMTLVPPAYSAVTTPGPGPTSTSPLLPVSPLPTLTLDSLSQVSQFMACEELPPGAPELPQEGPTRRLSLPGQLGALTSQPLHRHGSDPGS

[12] = Protein binding in dog assessed as bound fraction; type: ADME, Canis lupus familiaris; conditions: read-out: PB (converted)
[13] = Cmax in mouse at 5 mg/kg, po or 2 mg/kg, iv; type: ADME, organism-based; parameters: dose 5 mg/kg; conditions: in vivo
[14] = biological target: Sphingosine 1-phosphate receptor 3 (Homo sapiens, UniProt Q99500); test: Agonist activity at human S1P3 expressed in CHO cell membranes assessed as stimulation of [35S]-GTPgamma-S binding measured after 45 mins by liquid scintillation counting method; parameters: species or system Cell membrane
Sequence of Sphingosine 1-phosphate receptor 3 (Q99500 whole entry): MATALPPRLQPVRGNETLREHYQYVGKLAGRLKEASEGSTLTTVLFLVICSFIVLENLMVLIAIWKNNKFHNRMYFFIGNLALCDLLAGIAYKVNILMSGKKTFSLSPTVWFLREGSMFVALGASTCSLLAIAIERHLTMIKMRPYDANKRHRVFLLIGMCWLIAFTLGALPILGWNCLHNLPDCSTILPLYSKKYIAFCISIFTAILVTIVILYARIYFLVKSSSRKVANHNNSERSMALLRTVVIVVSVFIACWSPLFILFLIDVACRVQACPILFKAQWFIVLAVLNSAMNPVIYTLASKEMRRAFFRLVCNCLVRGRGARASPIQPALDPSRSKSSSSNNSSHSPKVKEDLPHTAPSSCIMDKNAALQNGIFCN

[15] = Clearance in rat at 1 mg/kg, po or 1 mg/kg, iv; type: ADME, organism-based; conditions: in vivo
Cytochrome P450 3A4 = Cytochrome P450 3A4 (Homo sapiens, UniProt P08684); test: Inhibition of CYP3A4 (unknown origin) using 7-benzyloxy resorufin as substrate; type: ADME
Sequence of Cytochrome P450 3A4 (P08684 whole entry): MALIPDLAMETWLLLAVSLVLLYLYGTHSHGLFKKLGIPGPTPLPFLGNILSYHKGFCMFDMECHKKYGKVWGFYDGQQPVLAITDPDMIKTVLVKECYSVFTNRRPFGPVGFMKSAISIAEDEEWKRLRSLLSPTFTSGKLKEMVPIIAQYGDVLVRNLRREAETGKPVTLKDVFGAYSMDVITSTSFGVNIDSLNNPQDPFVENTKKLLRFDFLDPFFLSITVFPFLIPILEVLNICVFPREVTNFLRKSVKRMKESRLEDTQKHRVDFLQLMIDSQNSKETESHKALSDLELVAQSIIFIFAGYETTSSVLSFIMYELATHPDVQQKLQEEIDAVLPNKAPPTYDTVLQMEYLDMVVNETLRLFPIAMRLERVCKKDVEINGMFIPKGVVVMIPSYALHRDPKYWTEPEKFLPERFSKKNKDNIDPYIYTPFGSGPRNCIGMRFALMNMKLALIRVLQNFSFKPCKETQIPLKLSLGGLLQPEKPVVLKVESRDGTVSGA

[16] = Volume of distribution at steady state in cynomolgus monkey at 0.5 mg/kg, po or 0.5 mg/kg, iv; type: ADME, organism-based, Macaca fascicularis; conditions: in vivo, read-out: Vdss
[17] = biological target: T2, Nuclear receptor subfamily 1 group I member 2 (Homo sapiens, UniProt O75469); test: Transactivation of PXR (unknown origin); type: ADME
T2 sequence (O75469 whole entry): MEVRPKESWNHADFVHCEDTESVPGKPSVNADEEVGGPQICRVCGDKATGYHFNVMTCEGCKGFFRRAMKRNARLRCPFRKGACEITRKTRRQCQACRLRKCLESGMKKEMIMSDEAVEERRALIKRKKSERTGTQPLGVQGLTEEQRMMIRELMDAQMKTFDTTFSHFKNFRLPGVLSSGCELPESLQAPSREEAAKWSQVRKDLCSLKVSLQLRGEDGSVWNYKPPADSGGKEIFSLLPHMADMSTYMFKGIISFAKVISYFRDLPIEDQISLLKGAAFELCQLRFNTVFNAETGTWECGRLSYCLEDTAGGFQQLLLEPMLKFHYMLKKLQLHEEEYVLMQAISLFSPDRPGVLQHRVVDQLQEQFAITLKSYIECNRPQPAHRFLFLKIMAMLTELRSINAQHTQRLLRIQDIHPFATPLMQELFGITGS

[18] = biological target: T1, Sphingosine 1-phosphate receptor 1; test: Binding affinity to human S1P1
[19] = Tmax in dog at 0.1 mg/kg, po or 0.1 mg/kg, iv; type: ADME, organism-based, Canis lupus familiaris; conditions: in vivo
[20] = Half-life in rat at 1 mg/kg, po or 1 mg/kg, iv; type: ADME, organism-based; conditions: in vivo
[21] = Protein binding in monkey assessed as bound fraction; type: ADME, Macaca mulatta; conditions: rhesus monkey; read-out: PB (converted)
Cytochrome P450 2C9 = Cytochrome P450 2C9 (Homo sapiens, UniProt P11712); test: Inhibition of CYP2C9 (unknown origin); type: ADME
Sequence of Cytochrome P450 2C9 (P11712 whole entry): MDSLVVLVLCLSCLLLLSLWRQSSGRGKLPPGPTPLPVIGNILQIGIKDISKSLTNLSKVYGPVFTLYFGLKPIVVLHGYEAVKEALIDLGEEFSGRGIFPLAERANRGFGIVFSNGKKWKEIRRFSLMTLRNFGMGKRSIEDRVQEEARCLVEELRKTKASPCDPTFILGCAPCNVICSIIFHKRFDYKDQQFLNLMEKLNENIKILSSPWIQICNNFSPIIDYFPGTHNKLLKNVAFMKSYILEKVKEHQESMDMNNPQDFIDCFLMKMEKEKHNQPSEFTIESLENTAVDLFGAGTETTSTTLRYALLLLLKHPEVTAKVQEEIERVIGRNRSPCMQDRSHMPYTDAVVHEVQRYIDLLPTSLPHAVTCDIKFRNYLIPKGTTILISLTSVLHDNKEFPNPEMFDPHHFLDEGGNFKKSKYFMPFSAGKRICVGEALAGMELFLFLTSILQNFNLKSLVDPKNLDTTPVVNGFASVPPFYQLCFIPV

Rattus norvegicus [22] = test: Antiarthritic activity in Lewis rat model of Complete Freund's adjuvant-induced arthritis assessed as inhibition in paw swelling at 0.1 to 1 mg/kg, po qd administered for 21 days after CFA injection and measured weekly three times upto day 21 by water displacement plethysmometry; type: functional, organism-based; conditions: dose 0.1-1 mg/kg, time 21.0 day; summary of the method: as §1
[23] = Permeability of compound at pH 7.7 by PAMPA; type: ADME; conditions: read-out: permeability
Homo sapiens = species: Homo sapiens; test: Inhibition of sodium channel (unknown origin) assessed as reduction in 1 and 4 Hz-induced channel current at 10 uM by patch clamp technique relative to control
[24] = Cmax in dog at 0.1 mg/kg, po or 0.1 mg/kg, iv; type: ADME, organism-based, Canis lupus familiaris; parameters: dose 0.1 mg/kg; conditions: in vivo
Rattus norvegicus [25] = test: Reduction in circulating lymphocytes count in Lewis rat blood assessed as effective dose administered orally measured at 4 to 24 hrs by hematology analyzer based analysis; type: functional; conditions: po, time 4-24 hrs
[26] = Protein binding in rat assessed as bound fraction; type: ADME; conditions: read-out: PB (converted)
Cytochrome P450 2D6 = Cytochrome P450 2D6 (Homo sapiens, UniProt P10635); test: Inhibition of CYP2D6 (unknown origin); type: ADME
Sequence of Cytochrome P450 2D6 (P10635 whole entry): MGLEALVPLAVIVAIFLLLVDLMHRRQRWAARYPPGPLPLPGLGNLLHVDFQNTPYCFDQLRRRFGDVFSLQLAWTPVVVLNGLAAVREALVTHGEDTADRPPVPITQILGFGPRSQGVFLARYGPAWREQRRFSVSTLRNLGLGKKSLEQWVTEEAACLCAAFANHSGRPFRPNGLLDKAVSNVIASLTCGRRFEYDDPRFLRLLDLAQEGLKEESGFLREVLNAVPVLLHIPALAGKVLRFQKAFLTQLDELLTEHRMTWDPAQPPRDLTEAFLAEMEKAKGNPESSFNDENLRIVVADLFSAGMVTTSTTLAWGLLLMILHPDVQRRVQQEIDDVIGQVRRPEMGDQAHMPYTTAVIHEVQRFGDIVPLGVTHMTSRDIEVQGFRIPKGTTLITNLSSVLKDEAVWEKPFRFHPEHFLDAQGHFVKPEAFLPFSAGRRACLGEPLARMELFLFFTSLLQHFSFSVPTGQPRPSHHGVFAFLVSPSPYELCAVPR

[27] = AUC in rat at 1 mg/kg, po; type: ADME, organism-based; parameters: dose 1 mg/kg; conditions: in vivo
Rattus norvegicus [28] = test: Reduction in circulating lymphocytes count in Lewis rat blood at 1 mg/kg, po measured at 4 hrs by hematology analyzer based analysis; type: functional; parameters: scale not given: the % may be the effect or the level left
Summary of the method: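 Lewis rats were given an oral dose as a solution or suspension in PEG300, with controls receiving vehicle only. Blood was taken by retro-orbital bleeding under isoflurane at 4 and 24 h. Lymphocytes were counted on a hematology analyzer. Reduction is relative to the vehicle group, averaged over the animals in each group (n = 3−4).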

[29] = biological target: T1, Sphingosine 1-phosphate receptor 1; test: Agonist activity at human S1P1 expressed in CHO cell membranes assessed as stimulation of [35S]-GTPgamma-S binding measured after 45 mins by liquid scintillation counting method; parameters: species or system Cell membrane; summary of the method: as §2
[30] = Plasma concentration in Lewis rat at 1 mg/kg, po measured at 4 hr; type: ADME, organism-based; conditions: Lewis, plasma
Summary of the method: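 Lewis rats received a single oral 1.0 mg/kg dose as solution or suspension in PEG300. Blood was drawn retro-orbitally under isoflurane at 4 h and 24 h, within the blood lymphocyte reduction study. n = 3−4 per group, group mean reported.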

Cytochrome P450 2C19 = Cytochrome P450 2C19 (Homo sapiens, UniProt P33261); test: Inhibition of CYP2C19 (unknown origin); type: ADME
Sequence of Cytochrome P450 2C19 (P33261 whole entry): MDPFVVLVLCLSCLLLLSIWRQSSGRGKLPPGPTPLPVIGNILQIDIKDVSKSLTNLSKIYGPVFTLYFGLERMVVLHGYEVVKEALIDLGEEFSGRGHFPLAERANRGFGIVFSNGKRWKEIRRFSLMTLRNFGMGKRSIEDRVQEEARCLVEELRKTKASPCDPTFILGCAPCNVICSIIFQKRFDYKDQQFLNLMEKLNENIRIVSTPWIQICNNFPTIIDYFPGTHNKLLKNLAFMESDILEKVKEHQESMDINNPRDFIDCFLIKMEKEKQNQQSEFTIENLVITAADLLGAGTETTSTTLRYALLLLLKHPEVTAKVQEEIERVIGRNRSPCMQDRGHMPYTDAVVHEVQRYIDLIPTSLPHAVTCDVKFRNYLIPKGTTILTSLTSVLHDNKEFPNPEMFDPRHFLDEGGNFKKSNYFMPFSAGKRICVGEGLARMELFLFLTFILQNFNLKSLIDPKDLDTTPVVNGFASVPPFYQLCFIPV

AUC [1]: 30.3 µM·h
half-life [2]: 1390 min
bioavailability [4]: 80%
EC50 [5]: 0.032 nM
half-life [6]: > 120 min
Emax [7]: 95%
Tmax [8]: 4 h
half-life [9]: 900 min
Papp [10]: 26 ×10⁻⁶ cm/s
fraction unbound [12]: 0.005
Cmax [13]: 3.6 µM
EC50 [14]: 4.4 µM
clearance [15]: 8.5 mL/min/kg
IC50 (Cytochrome P450 3A4): > 40 µM
Vd [16]: 3.6 L/kg
EC50 [17]: > 50 µM
IC50 [18]: 0.38 nM
Tmax [19]: 8 h
half-life [20]: 474 min
fraction unbound [21]: 0.005
IC50 (Cytochrome P450 2C9): > 40 µM
Papp [23]: 28 ×10⁻⁶ cm/s
inhibition (Homo sapiens): 12%
Cmax [24]: 90 nM
fraction unbound [26]: 0.004
IC50 (Cytochrome P450 2D6): > 40 µM
AUC [27]: 1.5 µM·h
EC50 [29]: 0.59 nM
concentration at 4 h [30]: 55 nM
IC50 (Cytochrome P450 2C19): > 40 µM
SMILES: O=C(O)C1CN(Cc2ccc3c(c2)CCc2c-3noc2-c2onc(-c3ccccc3)c2C(F)(F)F)C1
ED50 (Rattus norvegicus [3]): 0.09 mg/kg
IC50 [11]: 2000 nM
Activity (Rattus norvegicus [22]): Active
ED50 (Rattus norvegicus [25]): 0.05 mg/kg
Activity (Rattus norvegicus [28]): 83%
